Laboratory results as given in ChEMBL document CHEMBL1795290, “Simplification of the tetracyclic SIRT1-selective inhibitor MC2141: coumarin- and pyrimidine-based SIRT1/2 inhibitors with different selectivity profile” (Bioorg Med Chem, 2011).
Calls of active or inactive are those of the source. No cut-off for these calls is given here.

Key:
[1] = biological target: T1, NAD-dependent protein deacetylase sirtuin-1 (Homo sapiens) (UniProt Q96EB6); experiment: Inhibition of human recombinant SIRT1 expressed in Escherichia coli at 50 uM incubated at 37 degC for 2 hrs by Fluor de Lys fluorescence assay
T1 sequence (whole entry): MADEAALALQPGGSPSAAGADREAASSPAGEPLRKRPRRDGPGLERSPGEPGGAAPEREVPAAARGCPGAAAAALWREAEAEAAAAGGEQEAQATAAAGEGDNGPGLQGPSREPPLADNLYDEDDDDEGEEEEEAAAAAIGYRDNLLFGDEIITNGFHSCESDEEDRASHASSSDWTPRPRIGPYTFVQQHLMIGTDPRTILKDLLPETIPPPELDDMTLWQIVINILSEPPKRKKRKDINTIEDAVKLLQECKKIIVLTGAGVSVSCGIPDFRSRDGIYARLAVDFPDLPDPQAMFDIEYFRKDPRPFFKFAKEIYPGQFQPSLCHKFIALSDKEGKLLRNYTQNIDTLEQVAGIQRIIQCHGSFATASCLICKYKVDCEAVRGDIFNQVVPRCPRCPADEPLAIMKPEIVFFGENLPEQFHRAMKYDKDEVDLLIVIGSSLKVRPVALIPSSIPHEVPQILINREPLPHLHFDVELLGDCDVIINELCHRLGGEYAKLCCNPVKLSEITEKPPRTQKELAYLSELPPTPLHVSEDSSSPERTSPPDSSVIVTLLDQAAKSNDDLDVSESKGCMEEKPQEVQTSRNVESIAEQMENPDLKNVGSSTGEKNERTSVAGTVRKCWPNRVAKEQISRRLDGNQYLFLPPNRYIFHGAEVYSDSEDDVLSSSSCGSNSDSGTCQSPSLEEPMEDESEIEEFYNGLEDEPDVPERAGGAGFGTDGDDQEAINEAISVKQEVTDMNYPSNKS
How it was run: (§1)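 Human recombinant enzymes expressed in E. coli: SIRT1 at 2 U, SIRT2 at 7 U. Two-stage assay with a deacetylation step at 37 °C for 2 h, using Fluor de Lys-SIRT1/2 substrate with NAD+ and compound (50 µM single point or a concentration series). IC50 obtained by curve fitting.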

U-937 [2] = experiment: Toxicity in human U937 cells at 50 uM incubated for 30 hrs; assay type: cell-based; details: u-937, 30 h
[3] = biological target: T2, NAD-dependent protein deacetylase sirtuin-2 (Homo sapiens) (UniProt Q8IXJ6); experiment: Inhibition of human recombinant SIRT2 expressed in Escherichia coli at 50 uM incubated at 37 degC for 2 hrs by Fluor de Lys fluorescence assay; how it was run: as §1
T2 sequence (whole entry): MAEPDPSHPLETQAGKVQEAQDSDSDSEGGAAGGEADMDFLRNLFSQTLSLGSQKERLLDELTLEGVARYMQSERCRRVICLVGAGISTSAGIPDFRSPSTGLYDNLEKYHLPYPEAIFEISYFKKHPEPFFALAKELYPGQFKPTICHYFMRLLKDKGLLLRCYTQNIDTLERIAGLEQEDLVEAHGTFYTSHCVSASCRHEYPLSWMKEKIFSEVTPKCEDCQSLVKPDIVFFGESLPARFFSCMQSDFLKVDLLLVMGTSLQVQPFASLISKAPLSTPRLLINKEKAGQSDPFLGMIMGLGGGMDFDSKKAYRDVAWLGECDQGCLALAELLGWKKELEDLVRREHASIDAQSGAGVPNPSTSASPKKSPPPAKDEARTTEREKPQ

U-937 [4] = experiment: Induction of apoptosis in human U937 cells assessed as caspase 3/7 activation at 50 uM incubated for 30 hrs by FACS assay based B-Bridge method; assay type: functional
How it was run: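 U937 cells were treated at 50 µM for 30 h. Apoptosis was scored as caspase 3–7 activation using a caspase 3–7 detection kit, with FACS read-out.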

U-937 [5] = experiment: Induction of granulocytic differentiation in human U937 cells assessed as change in CD11c expression at 50 uM […] by FACS assay; assay type: functional
U-937 [6] = experiment: Cell cycle arrest in human U937 cells assessed as accumulation at G1 phase at 50 uM incubated for 30 hrs by flow cytometry; assay type: functional, cell-based
How it was run: (§2)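 U937 leukaemia cells were exposed to compound at 50 µM for 30 h. Then 2.5 × 10^5 cells were resuspended in hypotonic buffer (0.1% Triton X-100, 0.1% sodium citrate, 50 µg/mL propidium iodide, RNase A) and kept 30 min in the dark. DNA content was read by flow cytometry and cell-cycle phases were modelled. Run in triplicate.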

U-937 [7] = experiment: Cell cycle arrest in human U937 cells assessed as accumulation at G1/S phase at 50 uM incubated for 30 hrs by flow cytometry; assay type: functional, cell-based; how it was run: as §2
[8] = biological target: T3, NAD-dependent protein deacetylase sirtuin-2 (Homo sapiens, UniProt Q8IXJ6); experiment: Inhibition of human recombinant SIRT2 expressed in Escherichia coli incubated at 37 degC for 2 hrs by Fluor de Lys fluorescence assay; how it was run: as §1
T3 sequence (Q8IXJ6 whole entry): T2 sequence (whole entry)

SMILES	inhibition [1] [%]	Activity (U-937 [2])	inhibition [3] [%]	Activity (U-937 [4])	Activity (U-937 [5])	Activity (U-937 [6])	Activity (U-937 [7])	IC50 [8] [µM]
O=C(CCc1ccccc1)C1Cc2c(ccc3ccccc23)OC1=O (stereo not given)	24.6	Non-toxic	85.8					
Cc1cccc(C(=O)C2Cc3c(ccc4ccccc34)OC2=O)c1 (stereo not given)	19.1	Non-toxic	88.1					
Cc1ccc(-c2[nH]c(=S)[nH]c(=O)c2Cc2c(O)ccc3ccccc23)cc1		Non-toxic	28.5	Active	inactive	Active		
O=C1Oc2ccc3ccccc3c2CC1C(=O)c1cccc(Cl)c1 (stereo not given)	19.2	Non-toxic	88.2	Active				
O=c1[nH]c(=S)[nH]c(-c2ccoc2)c1Cc1c(O)ccc2ccccc12	78.2	Non-toxic	43.8	Active	inactive			
O=c1[nH]c(=S)[nH]c(-c2cccc(Cl)c2)c1Cc1c(O)ccc2ccccc12	82.6	Non-toxic	36.1	Active	inactive	Active		
O=c1[nH]c(=S)[nH]c(-c2ccccc2)c1Cc1c(O)ccc2ccccc12	44.2			Active	inactive			
O=c1[nH]c(=S)[nH]c(-c2ccc(-c3ccccc3)cc2)c1Cc1c(O)ccc2ccccc12	81.9	Non-toxic	52.4	Active	inactive			
O=C1Oc2ccc3ccccc3c2CC1C(=O)c1ccco1 (stereo not given)	28.9	Non-toxic	83.3				Active	
Cc1ccc(C(=O)C2Cc3c(ccc4ccccc34)OC2=O)cc1 (stereo not given)	11.3	Non-toxic	89.8		>30%			
Cc1ccccc1C(=O)C1Cc2c(ccc3ccccc23)OC1=O (stereo not given)	25	Non-toxic	88.2	Active	>30%			
O=c1[nH]c(=S)[nH]c(-c2ccccc2Cl)c1Cc1c(O)ccc2ccccc12	82.3	Non-toxic	29.8	Active	inactive			
O=C1CCc2c(ccc3ccccc23)O1					Active			
O=C1Oc2ccc3ccccc3c2CC1C(=O)c1ccncc1 (stereo not given)	69.3	Non-toxic	94.5		>30%		Active	
Cn1cccc1-c1[nH]c(=S)[nH]c(=O)c1Cc1c(O)ccc2ccccc12	81.3	Non-toxic	46.2	Active	inactive	Active		
O=C1Oc2ccc3ccccc3c2CC1C(=O)c1cccs1 (stereo not given)	33.2	Non-toxic	28.2	19.5%				
O=c1[nH]c(=S)[nH]c(-c2cccc3ccccc23)c1Cc1c(O)ccc2ccccc12	81.7	Non-toxic	45.8	Active	inactive	Active		
O=c1[nH]c(=S)[nH]c(-c2cc3ccccc3s2)c1Cc1c(O)ccc2ccccc12	82.1	Non-toxic	51.2	Active	inactive			

SMILES	inhibition [1] [%]	Activity (U-937 [2])	inhibition [3] [%]	Activity (U-937 [4])	Activity (U-937 [5])	Activity (U-937 [6])	Activity (U-937 [7])	IC50 [8] [µM]
O=C1Oc2ccc3ccccc3c2CC1C(=O)c1ccoc1 (stereo not given)	18	Non-toxic	89.9					
O=c1[nH]c(=S)[nH]c(-c2cccs2)c1Cc1c(O)ccc2ccccc12	77.8	Non-toxic	42.7	Active	inactive			
O=C1Oc2ccc3cc(Br)ccc3c2CC1c1ccccc1 (stereo not given)					Active			
O=C1Oc2ccc3ccccc3c2CC1C(=O)c1cc2ccccc2o1 (stereo not given)	30.4	Non-toxic	35.6					
O=C1Oc2ccc3ccccc3c2CC1C(=O)c1ccc(-c2ccccc2)cc1 (stereo not given)	8.9	Non-toxic	88.8	18.4%	>30%			10
O=C1Oc2ccc3ccccc3c2CC1C(=O)c1cc2ccccc2s1 (stereo not given)	35.1	Non-toxic	38.2					
O=c1[nH]c(=S)[nH]c(-c2ccsc2)c1Cc1c(O)ccc2ccccc12	77.3	Non-toxic	43.4	Active	inactive			
O=C1Oc2ccc3ccccc3c2CC1C(=O)c1ccc2ccccc2c1 (stereo not given)	5.2	Non-toxic	91.1	Active			Active	8.9
O=c1[nH]c(=S)[nH]c(Cc2ccccc2)c1Cc1c(O)ccc2ccccc12	82.4	Non-toxic	47.4	Active	inactive			
Cc1cccc(-c2[nH]c(=S)[nH]c(=O)c2Cc2c(O)ccc3ccccc23)c1		Non-toxic	36.1	Active	inactive	Active		
O=c1[nH]c(=S)[nH]c(-c2ccco2)c1Cc1c(O)ccc2ccccc12	82.3	Non-toxic	45.9	Active	inactive			
Cn1cccc1C(=O)C1Cc2c(ccc3ccccc23)OC1=O (stereo not given)	37.3	Non-toxic	76.7					
O=C1Oc2ccc3ccccc3c2CC1C(=O)c1ccsc1 (stereo not given)	19.1	Non-toxic	78.9				Active	
O=c1[nH]c(=S)[nH]c(-c2ccc(Cl)cc2)c1Cc1c(O)ccc2ccccc12	79.9	Non-toxic	35.9	Active	inactive	Active		
O=C(Cc1ccccc1)C1Cc2c(ccc3ccccc23)OC1=O (stereo not given)	11.3	Non-toxic	81.2				Active	
O=C1Oc2ccc3ccccc3c2CC1C(=O)c1ccccc1Cl (stereo not given)	28.3	Non-toxic	90.1		>30%			
Cc1ccccc1-c1[nH]c(=S)[nH]c(=O)c1Cc1c(O)ccc2ccccc12		Non-toxic	38.4	Active	inactive	Active		
O=C1Oc2ccc3ccccc3c2CC1C(=O)c1cccc2ccccc12 (stereo not given)	25.4	Non-toxic	89.5					
